Among the data in ChEMBL document CHEMBL1140516, “Dual-acting agents that possess reversing resistance and anticancer activities: Design, synthesis, MES-SA/Dx5 cell assay, and SAR of Benzyl 1,2,3,5,11,11a-hexahydro-3,3-dimethyl-1-oxo-6H-imidazo[3',4':1,2]pyridin[3,4-b]indol-2-substitutedacetates” (Bioorg Med Chem, 2007) are inhibition and IC50 values, retold here.

Experiment [1] can be described thus: Growth inhibition of doxorubicin-resistant human MES-SA/Dx5 cells at 1.0 uM after 48 hrs by MTT assay. The format is functional. The settings on record: MES-SA/Dx5, 48 h. Summed up: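 Exponential-phase MES-SA/Dx5 cells were seeded at 1×10^5/mL in McCoy's 5A with 10% FCS and penicillin/streptomycin on poly-L-lysine-coated wells and preincubated 4 h at 37 °C under 5% CO2. Compound was added in medium as a 1 µmol/L solution and cells were grown 48 h. In the MTT read-out, DMSO-dissolved formazan absorbance was measured. Inhibition% = 1 − (drug−blank)/(control−blank), with untreated cells as control and a cell-free blank.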

Experiment [2] can be described thus: Growth inhibition of doxorubicin-sensitive human MES-SA cells after 48 hrs by MTT assay. The format is functional, cell-based. A digest of the protocol:
(§1)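 MES-SA or MES-SA/Dx5 cells in exponential growth were seeded at 1×10^5/mL in McCoy's 5A with 10% FCS, penicillin and streptomycin on poly-L-lysine-coated plates and held 4 h at 37 °C, 5% CO2. Doxorubicin was then added at final 0.04–10.00 µM (serial halving) for 48 h. Read-out was MTT, with dried formazan dissolved in DMSO and absorbance read. Survival% = (treated−blank)/(control−blank), and IC50 was taken from the survival–concentration plot.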
(Formazan colour is commonly taken as a measure of viable cells.)

Experiment [3] is described as follows: Growth inhibition of doxorubicin-resistant human MES-SA/Dx5 cells after 48 hrs by MTT assay. The format is functional, cell-based. To be noted: MES-SA/Dx5, 48 h. Summed up: as §1

Consider `CC1(C)N2Cc3[nH]c4ccccc4c3C[C@H]2C(=O)N1[C@@H](Cc1c[nH]c2ccccc12)C(=O)OCc1ccccc1`, for which at 1 µM the inhibition in experiment [1] was 0%.
The same measure, in the same setting: to `CC1(C)N2Cc3[nH]c4ccccc4c3C[C@H]2C(=O)N1[C@@H](Cc1ccc(O)cc1)C(=O)OCc1ccccc1` belongs 0%; to `CC1(C)N2Cc3[nH]c4ccccc4c3C[C@H]2C(=O)N1[C@@H](CC(N)=O)C(=O)OCc1ccccc1`, 0%.
Still for that read-out and setting: to `CC(C)[C@@H](C(=O)OCc1ccccc1)N1C(=O)[C@@H]2Cc3c([nH]c4ccccc34)CN2C1(C)C` belongs 0%; to `CCC(C)[C@@H](C(=O)OCc1ccccc1)N1C(=O)[C@@H]2Cc3c([nH]c4ccccc34)CN2C1(C)C` (stereo partly specified), 0%; to `CC1(C)N2Cc3[nH]c4ccccc4c3C[C@H]2C(=O)N1[C@@H](Cc1ccccc1)C(=O)OCc1ccccc1`, 31.2%.
On the same count and under the same terms, to `CC1(C)N2Cc3[nH]c4ccccc4c3C[C@H]2C(=O)N1[C@@H](CCC(=O)OCc1ccccc1)C(=O)OCc1ccccc1` belongs 13.4%; to `CC1(C)N2Cc3[nH]c4ccccc4c3C[C@H]2C(=O)N1[C@@H](CCC(N)=O)C(=O)OCc1ccccc1`, 0%.
`CC1(C)N(CC(=O)OCc2ccccc2)C(=O)[C@@H]2Cc3c([nH]c4ccccc34)CN21`: testing at 1 µM in experiment [1] gave an inhibition of 0%.
Still for that read-out and setting: to `CC1(C)N2Cc3[nH]c4ccccc4c3C[C@H]2C(=O)N1[C@@H](COCc1ccccc1)C(=O)OCc1ccccc1` belongs 0%; to `CC1(C)N2Cc3[nH]c4ccccc4c3C[C@H]2C(=O)N1[C@@H](CC(=O)OCc1ccccc1)C(=O)OCc1ccccc1`, 31.2%.
The same measure, in the same setting: the result for `CC1(C)N2Cc3[nH]c4ccccc4c3C[C@H]2C(=O)N1[C@@H](CCCCNC(=O)OCc1ccccc1)C(=O)OCc1ccccc1` reads 0%.
As to `COc1cccc2c1C(=O)c1c(O)c3c(c(O)c1C2=O)C[C@@](O)(C(=O)CO)C[C@@H]3O[C@H]1C[C@H](N)[C@H](O)[C@H](C)O1` [DOXORUBICIN], the IC50 (in general, the midpoint of a concentration-inhibition curve) worked out at 347 nM in experiment [2] and 1550 nM in experiment [3].
On to `C[C@@H](C(=O)OCc1ccccc1)N1C(=O)[C@@H]2Cc3c([nH]c4ccccc34)CN2C1(C)C`, for which 1 µM produced 0% inhibition in experiment [1].
On to `CC(C)C[C@@H](C(=O)OCc1ccccc1)N1C(=O)[C@@H]2Cc3c([nH]c4ccccc34)CN2C1(C)C`, for which 1 µM produced 38.9% inhibition in experiment [1].
